The source made the active and inactive calls. No cut-off for these calls is given here.
Tests used:
[1] = molecular target: Microtubule-associated protein tau (Homo sapiens) (UniProt P10636); test: Inhibition of heparin-induced 4R tau (unknown origin) aggregation at 100 uM after 3 days by ThT fluorescence assay relative to control
In short: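 20 μM 4R tau plus 5 μM heparin (avg MW 15 000) in 100 mM sodium acetate pH 7.0, ± 100 μM compound, incubated 3 days at 37 °C with 1 mM DTT added daily. ThT 12.5 μM then added, 1 h at room temperature. Spectra read with excitation 440 nm, emission 450–750 nm; intensity at emission maximum compared with tau alone.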

[2] = molecular target: Microtubule-associated protein tau (Homo sapiens) (UniProt P10636); test: Inhibition of heparin-induced 4R tau (unknown origin) aggregation at 200 uM after 24 hrs by filter trap assay
In short: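 Heparin-induced fibrillisation of 4R tau in PBS with 200 μM compound, 37 °C, 24 h. Fibrils diluted to 0.8 μM tau in 2% SDS, vacuum-filtered through membrane, washed twice with 2% SDS, probed with 4R tau-specific antibody, chemiluminescent dot detection and densitometry; 7 independent experiments.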

[3] = molecular target: Microtubule-associated protein tau (Homo sapiens) (UniProt P10636); test: Induction of heparin-induced recombinant 4R tau (unknown origin) fibril oxidation at cysteine residues at 200 uM after 2 hrs by oregon green binding assay
In short: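 Recombinant 4R tau (10 μM) fibrillised with 40 μM heparin in sodium acetate buffer pH 7, ± 200 μM compound, 37 °C, 2 h. Controls reduced with 1 mM DTT or oxidised with 20% v/v DMSO. Then labeled with Oregon green-iodoacetamide 30 min at room temperature, SDS-PAGE, fluorescence imaging. Band intensity normalized to Coomassie-stained total tau; 5 independent experiments.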

Sequence of Microtubule-associated protein tau (Homo sapiens) (P10636 whole entry): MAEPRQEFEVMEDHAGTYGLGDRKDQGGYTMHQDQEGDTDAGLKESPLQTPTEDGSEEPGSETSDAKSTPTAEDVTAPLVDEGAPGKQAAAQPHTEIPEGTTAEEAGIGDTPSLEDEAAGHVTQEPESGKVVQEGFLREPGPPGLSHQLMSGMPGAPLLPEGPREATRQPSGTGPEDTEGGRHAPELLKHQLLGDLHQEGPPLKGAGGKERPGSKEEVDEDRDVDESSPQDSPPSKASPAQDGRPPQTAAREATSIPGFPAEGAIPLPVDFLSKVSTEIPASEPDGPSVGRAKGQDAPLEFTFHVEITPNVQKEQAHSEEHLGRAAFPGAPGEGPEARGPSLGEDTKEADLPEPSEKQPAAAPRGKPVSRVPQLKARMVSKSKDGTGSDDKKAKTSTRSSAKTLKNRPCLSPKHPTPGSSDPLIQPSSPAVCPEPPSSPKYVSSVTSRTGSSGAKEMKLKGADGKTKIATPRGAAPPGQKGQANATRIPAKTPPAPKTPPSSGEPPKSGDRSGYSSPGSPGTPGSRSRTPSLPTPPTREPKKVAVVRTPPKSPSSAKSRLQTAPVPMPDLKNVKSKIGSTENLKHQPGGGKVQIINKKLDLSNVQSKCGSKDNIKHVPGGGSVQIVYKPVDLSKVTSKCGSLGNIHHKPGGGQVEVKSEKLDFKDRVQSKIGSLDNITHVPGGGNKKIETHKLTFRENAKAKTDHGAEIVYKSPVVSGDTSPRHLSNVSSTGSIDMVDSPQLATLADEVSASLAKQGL

Row | Structure (SMILES) | inhibition [1] [%] | inhibition [2] | Activity [3]
1 | C=CCO/N=C(\C(=O)NC1CC1)c1csc(N)c1C(=O)Nc1ccc(F)cc1 | 33 | Active | inactive
2 | Nc1scc(/C(=N/O)C(=O)NC2CC2)c1C(=O)Nc1ccc(F)cc1 |  | Active | Active
3 | Nc1scc(/C(=N/O)C(=O)NC2CC2)c1C(=O)NC12CC3CC(CC(C3)C1)C2 | 30 | Active | Active
4 | Nc1scc2c(C(=O)NC3CC3)nn(-c3ccc(F)cc3)c(=O)c12 | 51 | Active | Active

— ChEMBL document CHEMBL4261481, “Ring-opened aminothienopyridazines as novel tau aggregation inhibitors” (Medchemcomm, 2017)
